Assays:
[1] = molecular target: T1, Homeodomain-interacting protein kinase 4 (Homo sapiens) (UniProt Q8NE63); experiment: Inhibition of human recombinant HIPK4 at 500 nM in presence of ATP by radiometric assay relative to control
T1 sequence (whole entry): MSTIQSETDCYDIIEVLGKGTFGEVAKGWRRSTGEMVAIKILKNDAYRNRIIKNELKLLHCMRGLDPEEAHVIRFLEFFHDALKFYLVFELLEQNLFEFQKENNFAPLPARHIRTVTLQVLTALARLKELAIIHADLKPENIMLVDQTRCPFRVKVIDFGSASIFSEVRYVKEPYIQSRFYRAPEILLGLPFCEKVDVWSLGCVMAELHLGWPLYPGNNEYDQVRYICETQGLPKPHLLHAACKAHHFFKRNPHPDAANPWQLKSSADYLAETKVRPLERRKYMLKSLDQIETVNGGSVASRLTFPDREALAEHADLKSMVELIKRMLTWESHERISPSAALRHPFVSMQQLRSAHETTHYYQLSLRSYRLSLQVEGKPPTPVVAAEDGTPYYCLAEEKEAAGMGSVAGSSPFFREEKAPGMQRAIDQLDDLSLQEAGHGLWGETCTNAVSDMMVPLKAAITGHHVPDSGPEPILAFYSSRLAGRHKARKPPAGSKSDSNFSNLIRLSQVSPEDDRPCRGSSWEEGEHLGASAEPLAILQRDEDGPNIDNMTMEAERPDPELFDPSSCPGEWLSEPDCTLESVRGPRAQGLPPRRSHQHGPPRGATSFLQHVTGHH

[2] = molecular target: T2, Tyrosine-protein kinase TXK (Homo sapiens) (UniProt P42681); experiment: Inhibition of human recombinant TXK at 500 nM in presence of ATP by radiometric assay relative to control
T2 sequence (whole entry): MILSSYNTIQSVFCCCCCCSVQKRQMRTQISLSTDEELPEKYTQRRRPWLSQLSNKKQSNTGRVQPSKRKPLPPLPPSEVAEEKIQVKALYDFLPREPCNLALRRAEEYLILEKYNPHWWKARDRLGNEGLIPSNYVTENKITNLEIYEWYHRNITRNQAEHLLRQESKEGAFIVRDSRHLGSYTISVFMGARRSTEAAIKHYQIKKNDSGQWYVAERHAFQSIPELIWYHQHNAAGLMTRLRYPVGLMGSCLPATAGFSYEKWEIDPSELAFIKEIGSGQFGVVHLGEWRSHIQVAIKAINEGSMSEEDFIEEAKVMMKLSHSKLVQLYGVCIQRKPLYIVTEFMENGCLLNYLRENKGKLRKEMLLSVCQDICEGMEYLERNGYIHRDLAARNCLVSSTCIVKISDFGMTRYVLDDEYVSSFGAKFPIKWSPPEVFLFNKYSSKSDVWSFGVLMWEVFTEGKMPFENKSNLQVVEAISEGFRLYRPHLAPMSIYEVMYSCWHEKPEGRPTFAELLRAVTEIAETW

[3] = molecular target: Activin receptor type-1-like (Homo sapiens) (UniProt P37023); experiment: Inhibition of human recombinant ALK1 at 500 nM related to control ULK1
Activin receptor type-1-like (Homo sapiens), sequence (P37023 whole entry): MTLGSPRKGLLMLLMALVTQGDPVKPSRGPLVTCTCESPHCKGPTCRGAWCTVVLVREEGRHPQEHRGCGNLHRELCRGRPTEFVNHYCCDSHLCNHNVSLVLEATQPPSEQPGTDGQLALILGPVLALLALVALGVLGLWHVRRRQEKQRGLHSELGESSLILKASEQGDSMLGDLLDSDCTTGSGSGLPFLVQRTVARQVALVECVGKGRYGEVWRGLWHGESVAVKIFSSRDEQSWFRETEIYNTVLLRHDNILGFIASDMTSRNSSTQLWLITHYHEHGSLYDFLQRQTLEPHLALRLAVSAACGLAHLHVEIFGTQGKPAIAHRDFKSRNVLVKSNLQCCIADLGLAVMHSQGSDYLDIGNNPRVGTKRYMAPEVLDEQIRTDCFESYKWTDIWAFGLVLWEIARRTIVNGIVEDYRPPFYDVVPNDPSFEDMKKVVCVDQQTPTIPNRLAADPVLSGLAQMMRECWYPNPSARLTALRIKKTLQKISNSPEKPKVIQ
Procedure, shortened: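 Panel of 327 recombinant human kinases, each assayed in vitro by radiometric activity assay in duplicate at a single inhibitor concentration per compound, chosen with reference to its ULK1 inhibition. Activity remaining was expressed as percent of vehicle control, and percent inhibition was calculated as 100 minus percent activity remaining.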

[4] = molecular target: Serine/threonine-protein kinase Chk2 (Homo sapiens) (UniProt O96017); experiment: Inhibition of human recombinant CHK2 at 500 nM related to control ULK1
Serine/threonine-protein kinase Chk2 (Homo sapiens), sequence (O96017 whole entry): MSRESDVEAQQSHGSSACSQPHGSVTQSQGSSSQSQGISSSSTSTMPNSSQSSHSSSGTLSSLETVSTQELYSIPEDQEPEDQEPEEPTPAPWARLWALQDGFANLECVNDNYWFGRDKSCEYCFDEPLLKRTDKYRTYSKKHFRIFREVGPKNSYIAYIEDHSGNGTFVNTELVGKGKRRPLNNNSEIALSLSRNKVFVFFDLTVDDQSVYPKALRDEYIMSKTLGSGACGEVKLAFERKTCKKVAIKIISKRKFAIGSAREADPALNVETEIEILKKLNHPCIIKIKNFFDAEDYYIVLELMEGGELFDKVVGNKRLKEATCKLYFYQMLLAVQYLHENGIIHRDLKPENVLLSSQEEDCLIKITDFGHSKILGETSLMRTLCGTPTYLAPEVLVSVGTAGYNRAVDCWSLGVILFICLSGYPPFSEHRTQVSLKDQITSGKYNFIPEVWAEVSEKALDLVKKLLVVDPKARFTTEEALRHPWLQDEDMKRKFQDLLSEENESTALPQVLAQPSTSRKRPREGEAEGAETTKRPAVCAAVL

[5] = molecular target: T3, Serine/threonine-protein kinase PLK4 (Homo sapiens) (UniProt O00444); experiment: Inhibition of human recombinant PLK4 at 40 nM in presence of ATP by radiometric assay relative to control
T3 sequence (whole entry): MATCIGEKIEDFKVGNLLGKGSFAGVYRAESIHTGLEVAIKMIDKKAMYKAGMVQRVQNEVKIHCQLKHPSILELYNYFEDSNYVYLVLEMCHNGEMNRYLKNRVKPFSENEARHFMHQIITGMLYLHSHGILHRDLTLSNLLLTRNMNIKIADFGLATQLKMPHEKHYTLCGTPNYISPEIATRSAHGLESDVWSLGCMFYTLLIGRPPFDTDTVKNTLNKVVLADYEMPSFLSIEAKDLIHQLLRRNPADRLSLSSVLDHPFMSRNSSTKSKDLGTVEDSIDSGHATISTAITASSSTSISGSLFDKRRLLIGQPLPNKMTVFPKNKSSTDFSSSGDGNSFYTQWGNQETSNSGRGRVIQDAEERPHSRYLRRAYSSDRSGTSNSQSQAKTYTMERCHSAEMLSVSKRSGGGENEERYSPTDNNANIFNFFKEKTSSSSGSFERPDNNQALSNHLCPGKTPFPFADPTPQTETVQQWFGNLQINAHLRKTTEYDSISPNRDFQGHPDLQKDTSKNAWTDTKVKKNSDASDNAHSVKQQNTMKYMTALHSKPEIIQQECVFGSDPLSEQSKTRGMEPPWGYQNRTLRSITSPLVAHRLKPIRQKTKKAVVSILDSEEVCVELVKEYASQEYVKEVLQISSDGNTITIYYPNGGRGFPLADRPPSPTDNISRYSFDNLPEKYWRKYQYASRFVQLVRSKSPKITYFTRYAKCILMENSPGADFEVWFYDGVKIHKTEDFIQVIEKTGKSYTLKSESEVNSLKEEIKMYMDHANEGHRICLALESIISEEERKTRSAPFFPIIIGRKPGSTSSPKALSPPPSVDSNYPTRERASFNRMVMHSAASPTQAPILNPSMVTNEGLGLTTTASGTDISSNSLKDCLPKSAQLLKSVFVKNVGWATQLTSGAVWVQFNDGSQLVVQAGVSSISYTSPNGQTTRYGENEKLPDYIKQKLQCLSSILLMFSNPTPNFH

inhibition [1] [%]	inhibition [2] [%]	fold change (FC) [3]	fold change (FC) [4]	inhibition [5] [%]	SMILES
9	17	0	0	–	CNC(=O)c1ccccc1Oc1nc(Nc2cc(OC)c(OC)c(OC)c2)ncc1Br
–	–	–	–	7	O=C(N[C@@H](C1CC1)C(F)(F)F)c1cc(-c2cnn3cc(-c4ccc(F)cc4)cnc23)cs1

From ChEMBL document CHEMBL5653631, “A Potent and Selective ULK1 Inhibitor Suppresses Autophagy and Sensitizes Cancer Cells to Nutrient Stress” (iScience, 2018)
